Results from ChEMBL document CHEMBL1140109, “Discovery of inhibitors of Escherichia coli methionine aminopeptidase with the Fe(II)-form selectivity and antibacterial activity” (J Med Chem, 2008).
≈ marks a conversion by molar mass, not a printed value. Calls of active or inactive are those of the source. The calls are words filed in the database; no cut-off is given here.

Experiments:
[1] = Inhibition of Escherichia coli BL21(DE3) methionine aminopeptidase in presence of Mn(II) metal ions
Method in brief: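 E. coli MetAP apoenzyme, recombinant from BL21(DE3), at 500 nM and metallated with 20 μM MnCl2. Contained 50 mM MOPS pH 7.0 and 200 μM Met-AMC, at room temperature. IC50 was derived by non-linear fit of percent inhibition versus concentration.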

[2] = Inhibition of Escherichia coli BL21(DE3) methionine aminopeptidase in presence of Fe(II) metal ions
Method in brief: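 Purified BL21(DE3)-expressed E. coli MetAP apoenzyme at 500 nM, activated with 50 μM FeCl2 plus 100 μM ascorbic acid. Buffer was 50 mM MOPS pH 7.0 with 200 μM Met-AMC, at room temperature. Hydrolysis was followed by fluorescence (ex 360/em 460 nm) at serially diluted inhibitor concentrations. IC50 was obtained by non-linear curve fit of percent inhibition.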

Escherichia coli [3] = experiment: Antibacterial activity against Escherichia coli AS19; type: functional, organism-based
Method in brief: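 AS19 culture at 0.5 McFarland, exponential phase, diluted 1000-fold in Mueller Hinton medium containing 100 mM Tris pH 7.5, exposed to increasing inhibitor concentrations […]. Growth followed by absorbance at 600 nm every 5 min for 10 h at 37°C.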

Escherichia coli [4] = experiment: Antibacterial activity against Escherichia coli D22; type: functional, organism-based
Method in brief: (§1)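 Exponential-phase culture at 0.5 McFarland diluted 1000-fold in Mueller Hinton medium with 100 mM Tris pH 7.5, mixed with inhibitor at increasing concentrations plus resazurin (110 µM final). Fluorescence (ex 530/em 590) read every 5 min for 10 h at 37°C.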

Bacillus subtilis = experiment: Antibacterial activity against Bacillus subtilis; type: functional, organism-based; method in brief: as §1
Priestia megaterium = experiment: Antibacterial activity against Bacillus megaterium; type: functional, organism-based; method in brief: as §1
[5] = Inhibition of Escherichia coli BL21(DE3) methionine aminopeptidase in presence of Co(II) metal ions
Method in brief: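 Recombinant E. coli MetAP apoenzyme purified from BL21(DE3) cells, used at 500 nM and activated with 10 μM CoCl2. Buffer was 50 mM MOPS pH 7.0 with 200 μM Met-AMC substrate, at room temperature. AMC release was read by fluorescence (ex 360/em 460 nm) across serially diluted inhibitor. IC50 came from non-linear fitting of percent inhibition.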

Escherichia coli [6] = experiment: Antibacterial activity against Escherichia coli ATCC 25922; type: functional, organism-based
Method in brief: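 Wild-type strain grown to exponential phase (0.5 McFarland), diluted 1000-fold in Tris-free Mueller Hinton medium, incubated with increasing inhibitor concentrations and 110 µM resazurin. Fluorescence (ex 530/em 590) monitored 10 h at 37°C at 5-min intervals.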

[7] = tested on: Escherichia coli BL21(DE3); experiment: Inhibition of Escherichia coli BL21(DE3) methionine aminopeptidase up to 100 uM in presence of Co(II) metal ions
Method in brief: (§2)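 Purified apoenzyme (500 nM) in 50 mM MOPS pH 7.0 with 200 µM Met-AMC, activated by 50 µM FeCl2 plus 100 µM ascorbic acid (Fe), 10 µM CoCl2 (Co) or 20 µM MnCl2 (Mn), with serially diluted inhibitor. AMC release read by fluorescence (ex 360/em 460) at room temperature. IC50 from non-linear fit of percent inhibition versus concentration.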

[8] = tested on: Escherichia coli BL21(DE3); experiment: Inhibition of Escherichia coli BL21(DE3) methionine aminopeptidase up to 100 uM in presence of Mn(II) metal ions; method in brief: as §2
[9] = tested on: Escherichia coli BL21(DE3); experiment: Inhibition of Escherichia coli BL21(DE3) methionine aminopeptidase up to 100 uM in presence of Fe(II) metal ions; method in brief: as §2

Activity [7] | Activity [8] | Activity [9] | SMILES | IC50 [1] [µM] | IC50 [2] [µM] | IC50 (Escherichia coli [3]) [µM] | MIC (Escherichia coli [3]) [µg/mL] | IC50 (Escherichia coli [4]) [µM] | MIC (Escherichia coli [4]) [µg/mL] | IC50 (Bacillus subtilis) [µM] | MIC (Bacillus subtilis) [µg/mL] | IC50 (Priestia megaterium) [µM] | MIC (Priestia megaterium) [µg/mL] | IC50 [5] [µM] | IC50 (Escherichia coli [6]) [µM]
– | – | – | Cc1sc(C)c(-c2ccc(O)c(O)c2)c1Br | 2.1 | 3.1 | 10.8 | 5 (≈ 16.7 µM) | 7.7 | 9 (≈ 30.1 µM) | 12.8 | 8 (≈ 26.7 µM) | 17.5 | 10 (≈ 33.4 µM) | 2.4 | –
– | – | – | Cc1nc(-c2ccc(O)c(O)c2)cs1 | > 100 | 13 | 117 | 91 (≈ 439 µM) | 5.6 | 4 (≈ 19.3 µM) | 67 | 41 (≈ 198 µM) | 69.8 | 73 (≈ 352 µM) | > 100 | 281
– | – | – | N#Cc1ccc(-c2ccc(O)c(O)c2)s1 | 30.4 | 14.8 | 20.1 | 11 (≈ 50.6 µM) | 44.2 | 15 (≈ 69 µM) | 14.6 | 13 (≈ 59.8 µM) | 15.3 | 9 (≈ 41.4 µM) | 36.3 | –
– | – | – | Oc1ccc(-c2cc(Cl)sc2Cl)cc1O | 48.6 | 20.2 | 6.1 | 3 (≈ 11.5 µM) | 7.3 | 2 (≈ 7.66 µM) | 6 | 2 (≈ 7.66 µM) | 5 | 1 (≈ 3.83 µM) | 62.4 | –
inactive | inactive | inactive | Cc1nc(-c2ccc(N)c(N)c2)cs1 | – | – | 117 | – | – | – | – | – | – | – | – | –
– | – | – | Cc1ccsc1-c1ccc(O)c(O)c1 | 23 | 8 | 15.2 | 7 (≈ 33.9 µM) | 9 | 3 (≈ 14.5 µM) | 22.1 | 8 (≈ 38.8 µM) | 15.3 | 13 (≈ 63 µM) | 42.7 | 179
– | – | – | Oc1ccc(-c2nccs2)cc1O | > 100 | 16.6 | 235 | 198 (≈ 1020 µM) | 98.7 | 66 (≈ 342 µM) | 397 | 193 (≈ 999 µM) | 224 | 112 (≈ 580 µM) | > 100 | –
– | – | – | Oc1ccc(-c2ccc(Cl)s2)cc1O | 44.8 | 12.8 | 15.5 | 7 (≈ 30.9 µM) | 7.5 | 3 (≈ 13.2 µM) | 7.1 | 2 (≈ 8.82 µM) | 6.3 | 2 (≈ 8.82 µM) | > 100 | –
inactive | inactive | inactive | CC(=O)Nc1ccc(-c2csc(C)n2)cc1[N+](=O)[O-] | – | – | 63.3 | – | – | – | – | – | – | – | – | –
inactive | inactive | inactive | Cc1nc(-c2cccc(O)c2)cs1 | – | – | 158 | – | – | – | – | – | – | – | – | –
inactive | inactive | inactive | Cc1nc(-c2ccc(O)cc2O)cs1 | – | – | 95.9 | – | – | – | – | – | – | – | – | –
– | – | – | Cc1cc(-c2ccc(O)c(O)c2)c(C)s1 | > 100 | 7.4 | 18.5 | 9 (≈ 40.9 µM) | 3.7 | 4 (≈ 18.2 µM) | 16.5 | 5 (≈ 22.7 µM) | 16 | 5 (≈ 22.7 µM) | > 100 | –
– | – | – | O=C(NC1CC1)c1ccc(-c2ccc(O)c(O)c2)s1 | 34 | 23.8 | 110 | 78 (≈ 283 µM) | 238 | 105 (≈ 381 µM) | 211 | 122 (≈ 443 µM) | 133 | 85 (≈ 309 µM) | 28.5 | –
– | – | – | O=C(NC1CC1)c1ccsc1-c1ccc(O)c(O)c1 | > 100 | 7.8 | 116 | 113 (≈ 410 µM) | 254 | 151 (≈ 548 µM) | 109 | 56 (≈ 203 µM) | 54 | 79 (≈ 287 µM) | > 100 | –
– | – | – | CCc1ccsc1-c1ccc(O)c(O)c1 | – | 12.9 | 15.4 | 5 (≈ 22.7 µM) | 11.8 | 6 (≈ 27.2 µM) | 21.8 | 7 (≈ 31.8 µM) | 27.8 | 11 (≈ 49.9 µM) | 62.6 | –
– | – | – | Oc1ccc(-c2cccs2)cc1O | 15.7 | 5.1 | 32.8 | – | 4 | 3 (≈ 15.6 µM) | 16.1 | 7 (≈ 36.4 µM) | 21.2 | 9 (≈ 46.8 µM) | 23.7 | –
– | – | – | Cc1nc(C(=O)NC(C)C)c(-c2ccc(O)c(O)c2)s1 | > 100 | 15.4 | 116 | 121 (≈ 414 µM) | 93.8 | 73 (≈ 250 µM) | 186 | 125 (≈ 428 µM) | 175 | 122 (≈ 417 µM) | > 100 | –
inactive | inactive | inactive | Cc1nc(-c2ccc(N)c([N+](=O)[O-])c2)cs1 | – | – | 204 | – | – | – | – | – | – | – | – | –
– | – | – | Oc1ccc(-c2sccc2CCBr)cc1O | 22.4 | 7.3 | 11.3 | 5 (≈ 16.7 µM) | 86 | 51 (≈ 170 µM) | 25.2 | 10 (≈ 33.4 µM) | 21.1 | 14 (≈ 46.8 µM) | 14 | –
– | – | – | CCCCc1ccsc1-c1ccc(O)c(O)c1 | 48.2 | 9.2 | 12.4 | 5 (≈ 20.1 µM) | 13.5 | 5 (≈ 20.1 µM) | 7.8 | 3 (≈ 12.1 µM) | 7.6 | 3 (≈ 12.1 µM) | > 100 | –
– | – | – | Nc1nc(-c2ccc(O)c(O)c2)cs1 | > 100 | 6.6 | 145 | 39 (≈ 187 µM) | 39.9 | 11 (≈ 52.8 µM) | 28.6 | 13 (≈ 62.4 µM) | 36.9 | 26 (≈ 125 µM) | > 100 | –
inactive | inactive | inactive | Cc1nc(-c2ccc(O)c(C(N)=O)c2)cs1 | – | – | 125 | – | – | – | – | – | – | – | – | –
– | – | – | CCCc1ccsc1-c1ccc(O)c(O)c1 | 34.3 | 14 | 15.5 | 4 (≈ 17.1 µM) | 43 | 19 (≈ 81.1 µM) | 14.9 | 4 (≈ 17.1 µM) | 15.5 | 6 (≈ 25.6 µM) | 100 | –
– | – | – | Cc1nc(C(=O)NC2CC2)c(-c2ccc(O)c(O)c2)s1 | 100 | 11.1 | 125 | 138 (≈ 475 µM) | 167 | 103 (≈ 355 µM) | 113 | 51 (≈ 176 µM) | 75.5 | 62 (≈ 214 µM) | 92.3 | –
– | – | – | Oc1ccc(-c2ccsc2)cc1O | 27.5 | 3.8 | 29.9 | 15 (≈ 78 µM) | 2 | 2 (≈ 10.4 µM) | 15.7 | 9 (≈ 46.8 µM) | 19.2 | 10 (≈ 52 µM) | 40.4 | –
inactive | inactive | inactive | COc1ccc(-c2csc(C)n2)cc1OC | – | – | 206 | – | – | – | – | – | – | – | – | –
– | – | – | Cc1ccc(-c2ccc(O)c(O)c2)s1 | 28 | 32.7 | 87.7 | 60 (≈ 291 µM) | 39.1 | 18 (≈ 87.3 µM) | 25.1 | 10 (≈ 48.5 µM) | 26 | 10 (≈ 48.5 µM) | 51.5 | –
